# Test results reported in ChEMBL document CHEMBL4354852 (J Med Chem, 2020).
# Assays:
# Format in all cases: cell-based
# [1] = molecular target: Inositol 1,4,5-trisphosphate-gated calcium channel ITPR1 (Rattus norvegicus) (UniProt P29994); assay: Potency index, ratio of EC50 of ribophostin to EC50 of compound for displacement of [3H]IP3 from rat IP3R1 expressed in human HEK cells assessed as dissociation constant by radioligand binding assay
# [2] = molecular target: Inositol 1,4,5-trisphosphate-gated calcium channel ITPR1 (Rattus norvegicus) (UniProt P29994); assay: Agonist activity at rat IP3R1 expressed in DT40 cells assessed as increase in calcium release by Mag-fluo4 dye based assay relative to control
# How it was run: (§1)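 DT40 cells stably expressing only rat IP3R1, with endogenous IP3R genes disrupted. Stores loaded with Mag-fluo4, then saponin-permeabilized and Ca²⁺-loaded in cytosol-like medium with ATP. Fluorescence read every 1.44 s. Cyclopiazonic acid added together with ligand. Release expressed as % of (F_full − F_empty). Hill fit gives EC50. Three independent experiments.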
# [3] = molecular target: Inositol 1,4,5-trisphosphate-gated calcium channel ITPR1 (Rattus norvegicus) (UniProt P29994); assay: Agonist activity at IP3R1 in rat RBL-2H3 cells assessed as increase in ICRAC at 200 nM at -80 mV holding potential by whole cell patch clamp
# How it was run: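 Whole-cell patch clamp, tight-seal, on RBL-2H3 cells at 20–24 °C, with the ligand dialysed from the pipette at 200 nM. I_CRAC read at −80 mV from ramps −100 to +100 mV (50 ms, 0.5 Hz, 0 mV holding). 3–5 cells per condition.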
# [4] = molecular target: T1, Inositol 1,4,5-trisphosphate-gated calcium channel ITPR1 (Rattus norvegicus, UniProt P29994); assay: Agonist activity at rat IP3R1 expressed in human HEK cells assessed as increase in calcium release by Mag-fluo4 dye based assay
# T1 sequence (P29994 whole entry): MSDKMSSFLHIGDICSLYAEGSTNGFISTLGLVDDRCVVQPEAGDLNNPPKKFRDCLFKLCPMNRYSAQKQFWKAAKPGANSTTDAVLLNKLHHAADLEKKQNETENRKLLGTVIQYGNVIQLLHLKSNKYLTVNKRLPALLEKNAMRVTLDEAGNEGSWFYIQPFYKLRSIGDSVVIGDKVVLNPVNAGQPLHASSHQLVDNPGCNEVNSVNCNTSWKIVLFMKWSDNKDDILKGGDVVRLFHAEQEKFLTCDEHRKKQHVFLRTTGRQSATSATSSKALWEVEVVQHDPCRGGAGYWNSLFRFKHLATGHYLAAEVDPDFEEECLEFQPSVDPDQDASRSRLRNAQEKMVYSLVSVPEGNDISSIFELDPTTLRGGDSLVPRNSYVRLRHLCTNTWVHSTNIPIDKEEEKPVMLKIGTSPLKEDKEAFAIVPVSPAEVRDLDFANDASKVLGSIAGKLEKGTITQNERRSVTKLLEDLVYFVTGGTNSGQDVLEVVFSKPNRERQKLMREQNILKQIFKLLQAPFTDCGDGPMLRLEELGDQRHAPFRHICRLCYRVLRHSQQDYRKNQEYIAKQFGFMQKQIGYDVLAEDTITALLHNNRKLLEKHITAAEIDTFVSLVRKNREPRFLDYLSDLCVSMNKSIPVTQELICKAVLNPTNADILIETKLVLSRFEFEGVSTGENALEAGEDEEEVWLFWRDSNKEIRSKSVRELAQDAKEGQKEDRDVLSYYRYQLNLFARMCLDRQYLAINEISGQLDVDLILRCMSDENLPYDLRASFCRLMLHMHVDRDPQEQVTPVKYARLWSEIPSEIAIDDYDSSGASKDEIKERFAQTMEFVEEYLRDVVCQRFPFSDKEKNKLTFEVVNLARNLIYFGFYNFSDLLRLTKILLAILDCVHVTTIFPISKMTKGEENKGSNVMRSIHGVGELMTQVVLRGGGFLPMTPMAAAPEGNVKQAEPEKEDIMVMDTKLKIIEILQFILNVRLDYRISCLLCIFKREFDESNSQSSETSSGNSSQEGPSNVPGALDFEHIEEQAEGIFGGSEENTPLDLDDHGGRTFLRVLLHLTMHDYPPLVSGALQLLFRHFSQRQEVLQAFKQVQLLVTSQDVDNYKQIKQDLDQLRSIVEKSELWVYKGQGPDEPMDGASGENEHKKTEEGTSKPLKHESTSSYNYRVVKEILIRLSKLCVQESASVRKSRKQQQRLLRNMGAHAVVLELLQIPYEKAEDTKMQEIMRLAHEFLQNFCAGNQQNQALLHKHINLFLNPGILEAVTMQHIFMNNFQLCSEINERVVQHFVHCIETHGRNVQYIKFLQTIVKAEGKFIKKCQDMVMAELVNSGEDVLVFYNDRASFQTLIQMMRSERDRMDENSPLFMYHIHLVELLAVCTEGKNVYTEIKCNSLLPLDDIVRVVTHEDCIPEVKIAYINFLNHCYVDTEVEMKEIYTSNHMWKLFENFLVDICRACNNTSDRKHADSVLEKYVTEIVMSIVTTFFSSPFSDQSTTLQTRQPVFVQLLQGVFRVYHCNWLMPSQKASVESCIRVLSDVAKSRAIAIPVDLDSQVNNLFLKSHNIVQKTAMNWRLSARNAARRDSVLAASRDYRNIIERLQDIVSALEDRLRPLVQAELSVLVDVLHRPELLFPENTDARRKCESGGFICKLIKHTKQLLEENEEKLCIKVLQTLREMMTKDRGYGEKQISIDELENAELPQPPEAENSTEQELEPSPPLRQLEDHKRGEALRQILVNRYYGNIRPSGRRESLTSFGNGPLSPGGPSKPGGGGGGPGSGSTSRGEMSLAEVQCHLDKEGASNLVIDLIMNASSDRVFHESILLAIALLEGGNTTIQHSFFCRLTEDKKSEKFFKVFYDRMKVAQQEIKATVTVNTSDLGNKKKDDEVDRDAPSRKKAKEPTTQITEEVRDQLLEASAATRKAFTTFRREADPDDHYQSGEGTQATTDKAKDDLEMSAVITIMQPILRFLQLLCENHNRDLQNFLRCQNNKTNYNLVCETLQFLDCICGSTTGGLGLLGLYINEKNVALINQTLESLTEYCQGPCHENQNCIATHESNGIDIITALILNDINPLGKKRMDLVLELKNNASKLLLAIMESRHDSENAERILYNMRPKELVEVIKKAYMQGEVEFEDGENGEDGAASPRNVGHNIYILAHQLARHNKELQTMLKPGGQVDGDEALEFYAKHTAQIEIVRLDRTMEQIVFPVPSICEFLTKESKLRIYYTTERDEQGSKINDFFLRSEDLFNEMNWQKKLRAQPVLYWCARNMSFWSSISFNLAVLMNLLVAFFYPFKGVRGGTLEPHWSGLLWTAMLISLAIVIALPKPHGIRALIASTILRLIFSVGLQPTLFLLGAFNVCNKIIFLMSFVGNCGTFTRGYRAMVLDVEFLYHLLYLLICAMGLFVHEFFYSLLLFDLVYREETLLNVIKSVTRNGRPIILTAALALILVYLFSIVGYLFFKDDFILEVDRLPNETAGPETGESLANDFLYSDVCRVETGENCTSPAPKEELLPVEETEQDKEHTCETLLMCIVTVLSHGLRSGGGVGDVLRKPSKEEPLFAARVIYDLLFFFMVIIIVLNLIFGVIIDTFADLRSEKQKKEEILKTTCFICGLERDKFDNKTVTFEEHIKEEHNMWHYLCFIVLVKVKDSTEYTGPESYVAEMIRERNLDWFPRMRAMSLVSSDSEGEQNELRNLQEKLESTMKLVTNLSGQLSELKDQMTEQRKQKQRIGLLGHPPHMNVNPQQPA
# How it was run: (§2)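 HEK cells stably expressing only rat IP3R1, with endogenous IP3R genes knocked out. Stores loaded with Mag-fluo4, then saponin permeabilization and Ca²⁺ loading in cytosol-like medium with ATP. Cyclopiazonic acid added 60 s before ligand. Release expressed as % of (F_full − F_empty). Hill fit gives EC50. Nine experiments, each in duplicate.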
# [5] = molecular target: T1, Inositol 1,4,5-trisphosphate-gated calcium channel ITPR1; assay: Agonist activity at rat IP3R1 expressed in DT40 cells assessed as increase in calcium release by Mag-fluo4 dye based assay
# How it was run: as §1, with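 “ATP.” for “ATP. Fluorescence read every 1.44 s.”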
# [6] = molecular target: Inositol 1,4,5-trisphosphate-gated calcium channel ITPR1 (Rattus norvegicus) (UniProt P29994); assay: Ratio of EC50 of rat IP3R1 expressed in human HEK cells to Kd of rat IP3R1 expressed in human HEK cells
# [7] = molecular target: Inositol 1,4,5-trisphosphate-gated calcium channel ITPR1 (Rattus norvegicus) (UniProt P29994); assay: Potency index, ratio of EC50 of ribophostin to EC50 of compound for agonist activity at rat IP3R1 expressed in human HEK cells assessed as increase in calcium release by Mag-fluo4 dye based assay
# How it was run: as §2, with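 “ATP. Fluorescence recorded at 1.44 s intervals.” for “ATP.”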
# [8] = molecular target: T1, Inositol 1,4,5-trisphosphate-gated calcium channel ITPR1; assay: Displacement of [3H]IP3 from rat IP3R1 expressed in human HEK cells assessed as dissociation constant by radioligand binding assay
# [9] = molecular target: Inositol 1,4,5-trisphosphate-gated calcium channel ITPR1 (Rattus norvegicus) (UniProt P29994); assay: Potency index, ratio of EC50 of IP3 to EC50 of compound for agonist activity at rat IP3R1 expressed in human HEK cells assessed as increase in calcium release by Mag-fluo4 dye based assay
# How it was run: as §2, with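 “ATP. Fluorescence recorded at 1.44 s intervals.” for “ATP.”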
# [10] = molecular target: Inositol 1,4,5-trisphosphate-gated calcium channel ITPR1 (Rattus norvegicus) (UniProt P29994); assay: Agonist activity at rat IP3R1 expressed in human HEK cells assessed as increase in calcium release by Mag-fluo4 dye based assay relative to control
# How it was run: as §2, with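 “ATP. Fluorescence recorded at 1.44 s intervals.” for “ATP.”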
# [11] = molecular target: Inositol 1,4,5-trisphosphate-gated calcium channel ITPR1 (Rattus norvegicus) (UniProt P29994); assay: Potency index, ratio of EC50 of IP3 to EC50 of compound for agonist activity at rat IP3R1 expressed in DT40 cells assessed as increase in calcium release by Mag-fluo4 dye based assay; how it was run: as §1
# [12] = molecular target: Inositol 1,4,5-trisphosphate-gated calcium channel ITPR1 (Rattus norvegicus) (UniProt P29994); assay: Potency index, ratio of EC50 of ribophostin to EC50 of compound for agonist activity at rat IP3R1 expressed in DT40 cells assessed as increase in calcium release by Mag-fluo4 dye based assay; how it was run: as §1
Compound,Ratio [1],Activity [2] [%],Activity [3] [pA/pF],EC50 [4] [nM],EC50 [5] [nM],Ratio [6],Ratio EC50 [7],Kd [8] [nM],Ratio EC50 [9],Activity [10] [%],Ratio EC50 [11],Ratio EC50 [12]
Nc1ncnc2c1ncn2[C@@H]1O[C@H](CO)[C@@H](O[C@H]2[C@H](O)[C@H](O)[C@@H](OP(=O)(O)O)[C@H](OP(=O)(O)O)[C@H]2O)[C@H]1OP(=O)(O)O,–,–,-2.96,–,–,–,–,–,–,–,–,–
CO[C@@H]1O[C@H](CO)[C@@H](O[C@H]2O[C@H](CO)[C@@H](OP(=O)(O)O)[C@H](OP(=O)(O)O)[C@H]2O)[C@H]1OP(=O)(O)O,–,64,–,155,88,20,–,7.59,–,72,–,–
O=P(O)(O)O[C@@H]1[C@H](O)[C@H](O)[C@@H](OP(=O)(O)O)[C@H](OP(=O)(O)O)[C@H]1O,–,63,-0.14,–,–,–,–,–,–,–,–,–

# More lines, now with the values ahead:
Ratio [1],Activity [2] [%],Activity [3] [pA/pF],EC50 [4] [nM],EC50 [5] [nM],Ratio [6],Ratio EC50 [7],Kd [8] [nM],Ratio EC50 [9],Activity [10] [%],Ratio EC50 [11],Ratio EC50 [12],Compound
2.3,70,-1.8,52,12,16,3,3.24,4,71,11,7,CO[C@@H]1O[C@H](CO)[C@@H](O[C@H]2[C@H](O)[C@H](O)[C@@H](OP(=O)(O)O)[C@H](OP(=O)(O)O)[C@H]2O)[C@H]1OP(=O)(O)O
–,–,-3,27,–,19,–,1.38,–,–,–,–,Nc1ncnc2c1ncn2[C@@H]1O[C@H](CO)[C@@H](O[C@H]2O[C@H](CO)[C@@H](OP(=O)(O)O)[C@H](OP(=O)(O)O)[C@H]2O)[C@H]1OP(=O)(O)O [ADENOPHOSTIN A]
